In general, MBC refers to the lowest tested concentration that kills the bacteria rather than only halting them. Low values mean greater bactericidal potency, high ones weaker bactericidal potency. For orientation: MIC means the lowest concentration that inhibits growth of the organism. A low value points to greater potency. In general, half-life refers to the time needed for the level to fall by half in the phase considered.

≈ marks a conversion by molar mass, not a printed value. Calls of active or inactive are those of the source.

Series [1] concerns Staphylococcus aureus. The series is described as follows: Bactericidal activity against vancomycin-resistant Staphylococcus aureus VRSA10 after 18 hrs by broth microdilution method. Type of series: functional. Particulars: VRSA10, 18 h. An outline of the steps:
(§1)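 From MIC wells without visible growth, 5 uL spotted onto Tryptic soy agar, incubated 37 °C for at least 18 h; MBC taken as lowest concentration giving 99.9% growth inhibition.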
(Broth dilution looks for growth in wells or tubes with falling amounts of substance.)

Series [2] deals with Staphylococcus aureus. The series is described as follows: Antibacterial activity against methicillin-resistant Staphylococcus aureus USA200 NRS383 clinical isolate preincubated followed by bacterial subculturing for 2 weeks. The format is functional.
Series [3] deals with Staphylococcus aureus. Kind of series: Antibacterial activity against methicillin-resistant Staphylococcus aureus USA100 NRS382 clinical isolate after 20 hrs by broth microdilution method. Particulars: USA100 NRS382, 20 h. Type of series: functional. An outline of the steps:
(§2)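 CLSI broth microdilution in cation-adjusted Mueller Hinton broth; compounds serially diluted, triplicate samples; 37 °C, 20 h. MIC read visually as lowest concentration with no visible growth; mean of triplicate determinations reported.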

The test system of series [4] is Staphylococcus aureus. Kind of series: Antibacterial activity against methicillin-resistant Staphylococcus aureus USA100 NRS382 clinical isolate preincubated followed by bacterial subculturing for 2 weeks. The format is functional.
The subject of series [5] is Staphylococcus aureus. The series is described as follows: Antibacterial activity against methicillin-resistant Staphylococcus aureus USA300 NRS384 clinical isolate preincubated followed by bacterial subculturing for 2 weeks. Type of series: functional.
Series [6] relates to Staphylococcus aureus. The series is described as follows: Bactericidal activity against methicillin-resistant Staphylococcus aureus USA300 NRS384 clinical isolate after 18 hrs by broth microdilution method. Type of series: functional. Particulars: USA300 NRS384, 18 h. An outline of the steps: as §1
Series [7] has as its system Staphylococcus aureus. The series is described as follows: Antibacterial activity against methicillin-resistant Staphylococcus aureus USA400 NRS123 clinical isolate preincubated followed by bacterial subculturing for 2 weeks. The format is functional.
Series [8] has as its system Staphylococcus aureus. Kind of series: Antibacterial activity against vancomycin-resistant Staphylococcus aureus VRSA4 after 20 hrs by broth microdilution method. The format is functional. Particulars: VRSA4, 20 h. An outline of the steps: as §2
In series [9] the test system is Staphylococcus aureus. Kind of series: Antibacterial activity against Staphylococcus aureus RN4220 NRS107 clinical isolate after 20 hrs by broth microdilution method. The format is functional. Particulars: RN4220 NRS107, 20 h. An outline of the steps: as §2
The subject of series [10] is Staphylococcus aureus. Kind of series: Bactericidal activity against vancomycin-resistant Staphylococcus aureus VRSA4 after 18 hrs by broth microdilution method. Type of series: functional. Particulars: VRSA4, 18 h. An outline of the steps:
as §1

Series [11] deals with Staphylococcus aureus. The series is described as follows: Bactericidal activity against methicillin-resistant Staphylococcus aureus USA200 NRS383 clinical isolate after 18 hrs by broth microdilution method. The format is functional. Particulars: USA200 NRS383, 18 h. An outline of the steps: as §1
The test system of series [12] is Staphylococcus aureus. The series is described as follows: Antibacterial activity against vancomycin-resistant Staphylococcus aureus VRSA10 after 20 hrs by broth microdilution method. The format is functional. Particulars: VRSA10, 20 h. An outline of the steps:
as §2

Series [13] has as its system Staphylococcus aureus. The series is described as follows: Antibacterial activity against methicillin-resistant Staphylococcus aureus USA200 NRS383 clinical isolate after 20 hrs by broth microdilution method. Type of series: functional. Particulars: USA200 NRS383, 20 h. An outline of the steps: as §2
Series [14] relates to Staphylococcus aureus. Kind of series: Bactericidal activity against methicillin-resistant Staphylococcus aureus USA400 NRS123 clinical isolate after 18 hrs by broth microdilution method. Type of series: functional. Particulars: USA400 NRS123, 18 h. An outline of the steps:
as §1

A short description of series [15]: Intrinsic clearance in human liver microsomes in presence of NADPH by LC-MS/MS method. Particulars: read-out: CLH. The format is ADME, microsome. (In general: Microsomes from liver hold many membrane-bound enzymes, among them those of drug oxidation.)
In series [16] the test system is Staphylococcus aureus. Kind of series: Antibacterial activity against methicillin-resistant Staphylococcus aureus USA400 NRS123 clinical isolate after 20 hrs by broth microdilution method. Type of series: functional. Particulars: USA400 NRS123, 20 h. An outline of the steps: as §2
Series [17] has as its system Staphylococcus aureus. The series is described as follows: Bactericidal activity against methicillin-resistant Staphylococcus aureus USA100 NRS382 clinical isolate after 18 hrs by broth microdilution method. Type of series: functional. Particulars: USA100 NRS382, 18 h. An outline of the steps: as §1
For series [18], the system named is Staphylococcus aureus. The series is described as follows: Antibacterial activity against methicillin-resistant Staphylococcus aureus USA300 NRS384 clinical isolate after 20 hrs by broth microdilution method. Type of series: functional. Particulars: USA300 NRS384, 20 h. An outline of the steps: as §2
The subject of series [19] is Staphylococcus aureus. The series is described as follows: Bactericidal activity against Staphylococcus aureus RN4220 NRS107 clinical isolate after 18 hrs by broth microdilution method. The format is functional. Particulars: RN4220 NRS107, 18 h. An outline of the steps:
as §1

Series [20] can be described thus: Half life in human liver microsomes in presence of NADPH by LC-MS/MS method. The format is ADME, microsome.

As for `CCCCOc1ccc(NC(=O)Nc2ccc(/C(C)=N/NC(=N)N)cc2)cc1`, the minimal bactericidal concentration (MBC) against Staphylococcus aureus [1] came out at 32 µg/mL (≈ 83.7 µM); with Staphylococcus aureus [6], 16 µg/mL (≈ 41.8 µM); in the series on Staphylococcus aureus [10], 16 µg/mL (≈ 41.8 µM); in the series on Staphylococcus aureus [11] it was 32 µg/mL (≈ 83.7 µM); with Staphylococcus aureus [14], 32 µg/mL (≈ 83.7 µM); in the series with Staphylococcus aureus [17], 16 µg/mL (≈ 41.8 µM). For the same compound, the MBC with Staphylococcus aureus [19] is above 64 µg/mL. Besides, the result in the series on Staphylococcus aureus [2], with Staphylococcus aureus [4], in the series on Staphylococcus aureus [5] and in the series on Staphylococcus aureus [7] was Active. Moreover, the MIC is 16 µg/mL (≈ 41.8 µM) in the series with Staphylococcus aureus [3]; 16 µg/mL (≈ 41.8 µM) against Staphylococcus aureus [8]; 16 µg/mL (≈ 41.8 µM) with Staphylococcus aureus [9]; 16 µg/mL (≈ 41.8 µM) against Staphylococcus aureus [12]; 16 µg/mL (≈ 41.8 µM) with Staphylococcus aureus [13]; 8 µg/mL (≈ 20.9 µM) against Staphylococcus aureus [16]. This compound also registered a minimum inhibitory concentration (MIC) in the series with Staphylococcus aureus [18] of 16 µg/mL (≈ 41.8 µM). Moreover, the microsomal CLint in series [15] amounted to 51 µL/min/mg. Moreover, the half-life in [20] stood at 1.09 h.

Take `CCCCCCCOc1ccc(NC(=O)Nc2ccc(/C(C)=N/NC(=N)N)cc2)cc1`: the MBC in the series on Staphylococcus aureus [1] stood at 16 µg/mL (≈ 37.7 µM); against Staphylococcus aureus [6], 16 µg/mL (≈ 37.7 µM); against Staphylococcus aureus [10] it was 8 µg/mL (≈ 18.8 µM); with Staphylococcus aureus [11], 8 µg/mL (≈ 18.8 µM); in the series on Staphylococcus aureus [14], 16 µg/mL (≈ 37.7 µM); in the series on Staphylococcus aureus [17] it was 16 µg/mL (≈ 37.7 µM). The compound further had an MBC against Staphylococcus aureus [19] of 8 µg/mL (≈ 18.8 µM). Besides, the outcome with Staphylococcus aureus [2], with Staphylococcus aureus [4], in the series on Staphylococcus aureus [5] and with Staphylococcus aureus [7] was Active. Further, the MIC with Staphylococcus aureus [3] was 16 µg/mL (≈ 37.7 µM); against Staphylococcus aureus [8] it was 8 µg/mL (≈ 18.8 µM); against Staphylococcus aureus [9], 8 µg/mL (≈ 18.8 µM); in the series on Staphylococcus aureus [12] it was 16 µg/mL (≈ 37.7 µM); against Staphylococcus aureus [13], 8 µg/mL (≈ 18.8 µM); against Staphylococcus aureus [16], 16 µg/mL (≈ 37.7 µM). For the same compound, in the series with Staphylococcus aureus [18], the minimal inhibitory concentration (MIC) worked out at 16 µg/mL (≈ 37.7 µM).

In the case of `CCCCc1ccc(NC(=O)Nc2ccc(/C(C)=N/NC(=N)N)cc2)cc1`, the microsomal CLint in series [15] stood at 190 µL/min/mg. In addition, the MIC in the series with Staphylococcus aureus [16] turned out to be 8 µg/mL (≈ 21.8 µM). The half-life in [20] came to 0.217 h.

Consider `CCCCCCCCOc1ccc(NC(=O)Nc2ccc(/C(C)=N/NC(=N)N)cc2)cc1`, for which the MBC with Staphylococcus aureus [1] stood at 32 µg/mL (≈ 73 µM); in the series with Staphylococcus aureus [6], 16 µg/mL (≈ 36.5 µM); in the series on Staphylococcus aureus [10] it was 32 µg/mL (≈ 73 µM); in the series with Staphylococcus aureus [11] it was 16 µg/mL (≈ 36.5 µM); with Staphylococcus aureus [14], 32 µg/mL (≈ 73 µM); in the series with Staphylococcus aureus [17], 32 µg/mL (≈ 73 µM). In the series on Staphylococcus aureus [19], this compound gave a minimum bactericidal concentration (MBC) of 32 µg/mL (≈ 73 µM). For the same compound, the result in the series on Staphylococcus aureus [2], with Staphylococcus aureus [4], in the series on Staphylococcus aureus [5] and with Staphylococcus aureus [7] was Active. The MIC is 16 µg/mL (≈ 36.5 µM) with Staphylococcus aureus [3]; 16 µg/mL (≈ 36.5 µM) against Staphylococcus aureus [8]; 16 µg/mL (≈ 36.5 µM) in the series with Staphylococcus aureus [9]; 16 µg/mL (≈ 36.5 µM) against Staphylococcus aureus [12]; 16 µg/mL (≈ 36.5 µM) in the series on Staphylococcus aureus [13]; 32 µg/mL (≈ 73 µM) in the series on Staphylococcus aureus [16]. This compound also registered an MIC against Staphylococcus aureus [18] of 16 µg/mL (≈ 36.5 µM).

On to `C/C(=N\NC(=N)N)c1ccc(NC(=O)Nc2ccc(C(C)(C)C)cc2)cc1`, for which the outcome in the series on Staphylococcus aureus [2], in the series with Staphylococcus aureus [4], with Staphylococcus aureus [5] and in the series with Staphylococcus aureus [7] was Active. In the series with Staphylococcus aureus [3], the minimal inhibitory concentration (MIC) came to 64 µg/mL (≈ 175 µM). In addition, the microsomal CLint in series [15] came out at 20 µL/min/mg. In the series on Staphylococcus aureus [17], this compound gave a minimal bactericidal concentration (MBC) of 128 µg/mL (≈ 349 µM). Also, the half-life in series [20] was 2.9 h.

Turning to `CCCCCCOc1ccc(NC(=O)Nc2ccc(/C(C)=N/NC(=N)N)cc2)cc1`, the MBC in the series on Staphylococcus aureus [1] is 8 µg/mL (≈ 19.5 µM); with Staphylococcus aureus [6] it was 16 µg/mL (≈ 39 µM); in the series on Staphylococcus aureus [10] it was 8 µg/mL (≈ 19.5 µM); with Staphylococcus aureus [11] it was 8 µg/mL (≈ 19.5 µM); against Staphylococcus aureus [14], 16 µg/mL (≈ 39 µM); against Staphylococcus aureus [17], 4 µg/mL (≈ 9.74 µM). Further, in the series with Staphylococcus aureus [19], the minimal bactericidal concentration (MBC) was 8 µg/mL (≈ 19.5 µM). Further, the outcome in the series with Staphylococcus aureus [2], in the series with Staphylococcus aureus [4], with Staphylococcus aureus [5] and in the series with Staphylococcus aureus [7] was Active. Besides, the minimal inhibitory concentration (MIC) in the series on Staphylococcus aureus [3] is 4 µg/mL (≈ 9.74 µM); with Staphylococcus aureus [8] it was 8 µg/mL (≈ 19.5 µM); in the series on Staphylococcus aureus [9], 8 µg/mL (≈ 19.5 µM); against Staphylococcus aureus [12], 8 µg/mL (≈ 19.5 µM); in the series on Staphylococcus aureus [13], 4 µg/mL (≈ 9.74 µM); against Staphylococcus aureus [16], 8 µg/mL (≈ 19.5 µM). Moreover, the MIC in the series on Staphylococcus aureus [18] is 8 µg/mL (≈ 19.5 µM).
